ABHD5 PLIN5 PPI = ABHD5-PLIN5 interaction inhibitors, primary screen, cell lysate, split luciferase complementation, luminescence; Split G. princeps luciferase complementation, 4 h; inhibition, % at 4 µM; Perilipin-5 (Homo sapiens) + 1-acylglycerol-3-phosphate O-acyltransferase ABHD5 (Homo …; 360,000 compounds, 0.78% hits;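 active means inhibition above the mean inhibition across every tested compound plus 3 SD, cut at about 22% in these data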;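 further: 0% = DMSO only wells and the 100% control is not disclosed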
NadD block = inhibitors of S. aureus NadD, primary screen, biochemical, colorimetric, uHTS. inhibition, % at 20 µM. AID 602399, 2012. purified NadD enzyme, colorimetric absorbance read-out. 360,000 compounds, 0.78% hits; in the data active means inhibition above about 26%
Rin1 Abl inh = inhibitors of Rin1-Abl protein binding, primary screen, biochemical, TR-FRET; Tyrosine-protein kinase ABL1 (Homo sapiens) + Ras and Rab interactor 1 (Homo sapiens), …; inhibition, % at 7.35 µM; 360,000 compounds, 0.4% hits; in the data active means inhibition above about 5%, passing the limit was not always enough
Xi reactivation = activators of inactive X chromosome reactivation, primary screen, imaging, XiGFP fibroblasts, GFP high-content imaging, set 2; XiGFP mouse fibroblasts, % GFP-positive cells imaging, 3 d; cells co-treated with 5-aza-dC sensitizer; scaled so ellipticine positive control = 100%; activation, % at 7.58 µM; 360,000 compounds, 0.055% hits;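 active means mean normalized replicate activation at least 10% and every replicate at or above 10%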;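 further: 0% = median of on-plate neutral control wells and 100% = ellipticine 6 µM median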
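Assay system – SV40-immortalized XiGFP fibroblast cells, line 68-5-11 · Buffer or medium – DMEM supplemented with 5-aza-dC as sensitizing agent · Dosing – one concentration, pinned · Benchmarks – positive control ellipticine, 6 µM final · Times – 3 days compound exposure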
Rpn11 block = Rpn11 (PSMD14) deubiquitinase inhibitors, primary screen, biochemical, fluorescence polarization, uHTS. human 26S proteasome, Ub4-pepOG fluorescence polarization; 20S core pre-blocked with epoxomicin. AID 588493, 2011. 360,000 compounds, 0.59% hits. inhibition, % at 20 µM;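 active means inhibition at 20 µM, scaled to each plate's controls, above about 33%, limit read from the data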
ABHD5-PLIN5 conf = ABHD5-PLIN5 interaction inhibitors, confirmation, biochemical, luminescence | shares compounds with ABHD5 PLIN5 PPI | inhibition, % at 4 µM | 2,200 compounds, 67% hits | AID 651612, 2012; in the data active means inhibition above about 23%;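 further: 0% = DMSO vehicle wells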
HNF4 counter = HNF4 dimerization inhibitors, counter-screen for ABHD5-PLIN5 interaction inhibitor project, biochemical, split-luciferase complementation, luminescence; inhibition, % at 4 µM; 2,200 compounds, 77% hits; shares compounds with ABHD5 PLIN5 PPI;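 active means mean inhibition across replicate wells exceeding the computed hit threshold, cut at about 13% in these data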;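 further: light from luciferase halves that rejoin when HNF4 fusion proteins dimerize; 0% = DMSO only wells and the 100% control is not given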
Target sequence (P41235 whole entry, looked up, the tested form may be a part): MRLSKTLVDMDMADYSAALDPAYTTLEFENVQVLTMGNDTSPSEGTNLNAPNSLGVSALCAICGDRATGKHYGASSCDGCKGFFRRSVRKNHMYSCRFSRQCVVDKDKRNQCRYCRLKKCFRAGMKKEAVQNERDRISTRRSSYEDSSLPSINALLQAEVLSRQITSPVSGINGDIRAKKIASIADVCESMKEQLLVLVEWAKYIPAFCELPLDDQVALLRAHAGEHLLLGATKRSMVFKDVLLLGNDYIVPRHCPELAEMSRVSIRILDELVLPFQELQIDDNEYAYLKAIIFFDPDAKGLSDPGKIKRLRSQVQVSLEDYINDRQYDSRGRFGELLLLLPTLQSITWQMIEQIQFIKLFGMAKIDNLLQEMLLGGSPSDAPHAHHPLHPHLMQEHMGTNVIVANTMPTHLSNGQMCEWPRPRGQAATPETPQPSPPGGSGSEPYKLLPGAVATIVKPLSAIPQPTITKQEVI
* hit, by the source's call; nt = no result shown. In the library only some 1.9% were active in any assay of this set; here they are far more common.

SMILES	ABHD5 PLIN5 PPI	NadD block	Rin1 Abl inh	Xi reactivation	Rpn11 block	ABHD5-PLIN5 conf	HNF4 counter
O=C(COc1ccccc1Cl)NCCNC(=O)c1ccccn1	3	0	1	0	3	nt	nt
C[C@H](CO)N1C[C@H](C)[C@@H](CN(C)S(=O)(=O)c2cccs2)Oc2c(NC(=O)CCCN(C)C)cccc2C1=O	nt	nt	nt	0	nt	nt	nt
COc1ccccc1/C=C/C(=O)c1cc(Br)ccc1OC(=O)c1ccco1	66*	-3	-3	nt	10	94*	74*
O=[N+]([O-])c1ccc(S(=O)(=O)c2ccccc2)nc1	54*	-3	1	0	-1	57*	109*
O=C1C=C(c2ccccc2)C(=O)N1Nc1ccccc1	86*	9	0	nt	-6	100*	107*
CC(=O)OC[C@]12CC[C@H]3[C@@](C)(CC[C@H]4C(C)(C)CCC[C@]34C)[C@@H]1CC(C1=CC(=O)OC1O)O2 (stereo partly specified)	100*	32*	3	nt	58*	103*	103*
CC(=O)Nc1ccc(C=NNc2ccc([N+](=O)[O-])cc2S(=O)(=O)Nc2ccccc2C(=O)O)cc1	6	14	4	1	26	nt	nt
CC(C)[C@@H]1CCc2cnnn2COC[C@H](Cc2ccccc2)NC1=O	nt	nt	nt	0	nt	nt	nt
COc1ccc(-n2c(N)c(C(=O)NCc3ccco3)c3nc4ccccc4nc32)cc1	33*	22	2	nt	16	31*	32*
O=C1N2CCCc3cccc(c32)C12Nc1ccccc1S2 (stereo unspecified)	61*	1	-5	nt	1	-4	-4
CCOC(=O)c1nc(S(C)(=O)=O)ncc1Cl	55*	-1	0	nt	-1	56*	90*
O=c1c(C(c2ccc(O)cc2)c2c(O)nc3n(c2=O)CCS3)c(O)nc2n1CCS2	53*	-16	-3	nt	1	90*	79*
Cc1cccc(N=Nc2c(C)c(C#N)c(O)[nH]c2=O)c1	3	8	1	0	nt	nt	nt
CCN(CC)c1ccc(/C=C(\C#N)C(N)=S)cc1	8	-7	-15	0	nt	nt	nt
COc1ccc(S(=O)(=O)Nc2ccc3c(c2)C(=O)N([C@H](C)CO)C[C@H](C)[C@H](CN(C)C(=O)c2ccccc2)OCCCC[C@H](C)O3)cc1	nt	nt	nt	0	nt	nt	nt
COc1ccc(C(C(=O)NC2CCCCC2)n2c(=O)c(-c3ccco3)nc3ccccc32)cc1 (stereo unspecified)	66*	nt	nt	0	nt	85*	30*
O=C(C[C@H]1C[C@H]2c3cc(NC(=O)c4ccc5c(c4)OCO5)ccc3O[C@H]2[C@H](CO)O1)NCc1cccnc1	nt	nt	nt	0	nt	nt	nt
COc1cc(C(=O)Nc2ccncc2)c([N+](=O)[O-])cc1OC	-6	5	-2	1	2	nt	nt
COc1ccc2c(c1)/C(=C\c1cccc(/C=C3/C(=O)Nc4ccc(OC)cc43)n1)C(=O)N2	51*	-4	0	5	9	100*	98*
Cc1ccc(-n2sc3ccccc3c2=O)cc1	31*	-2	1	0	4	10	114*
COc1ccc(NC(=O)Nc2ccc3c(c2)CC(=O)N([C@H](C)CO)C[C@H](C)[C@H](CN(C)S(=O)(=O)c2ccc(C)cc2)O3)cc1	nt	nt	nt	0	nt	nt	nt
Cc1cccc2cc3c(nc12)SC(=NCC1CCCO1)N(Cc1ccco1)C3 (stereo unspecified)	26*	16	-12	nt	7	43*	77*
O=C(C(=Cc1ccccc1)CN1CCCCC1)c1ccccc1	47*	-2	-2	2	7	77*	65*
COCC(=O)OCC(=O)N1N=C(c2ccc(Cl)cc2)CC1c1ccco1 (stereo unspecified)	7	-4	4	0	2	nt	nt
COc1cc(N2C(=O)C=CC2=O)c(OC)cc1Cl	39*	-1	-1	0	-7	44*	104*
SMILES	ABHD5 PLIN5 PPI	NadD block	Rin1 Abl inh	Xi reactivation	Rpn11 block	ABHD5-PLIN5 conf	HNF4 counter
C/C=C/c1ccc([C@H]2[C@@H](CO)N(C(=O)C3CCCCC3)C23CN(C(=O)NC(C)C)C3)cc1	nt	nt	nt	0	nt	nt	nt
CCCC#Cc1cnc2c(c1)C(=O)N([C@@H](C)CO)C[C@@H](C)[C@H](CN(C)C(=O)c1cccnc1)O2	nt	nt	nt	-1	nt	nt	nt
C=C1C(=O)[C@]23C[C@H]1CC[C@H]2[C@]1(C)[C@@H](OC(C)=O)CC[C@@](C)(C(=O)O)[C@H]1C[C@@H]3O	52*	-2	6	5	-3	53*	105*
Cc1ccc(S(=O)(=O)c2ccc([N+](=O)[O-])cn2)cc1	49*	-7	1	2	-11	75*	112*
O=C(CSc1nc2ccccc2c(=O)[nH]1)c1cccs1	-6	1	0	nt	2	nt	nt
O=C1C=CC(O)(c2cc(=O)c3c(O)cc(O)cc3o2)C=C1	89*	2	5	0	-5	101*	106*
Cc1ccc(-n2nc3c(N4CCC(C(=O)NCCc5ccco5)CC4)nnc(C)c3c2C)cc1	30*	13	-1	0	33	14	12
Cc1ccc(Cl)cc1-n1c(=O)cc(N2CCN(C(=O)c3ccco3)CC2)[nH]c1=O	23*	-4	2	nt	23	5	4
O=C(O)CCCN1C(=O)/C(=C/C=C/c2ccco2)SC1=S	17	1	5	0	nt	nt	nt
C[C@@H]1CN([C@@H](C)CO)C(=O)c2cc(NC(=O)CCCN(C)C)ccc2O[C@@H](C)CCCCO[C@@H]1CN(C)Cc1ccc2c(c1)OCO2	nt	nt	nt	0	nt	nt	nt
CCC1CCCCN1CCCNC(=O)c1ccc2c(c1)N(Cc1ccc(F)cc1)C(=O)c1ccccc1S2=O (stereo unspecified)	25*	-2	0	0	-10	2	8
CN1C(=O)/C(=C\C(=O)c2cccs2)c2ccccc21	65*	-3	1	0	-1	67*	87*
O=C(C[C@@H]1CC[C@@H](NC(=O)c2ccncc2)[C@H](CO)O1)Nc1ccc(-c2ccccc2)cc1	nt	nt	nt	-1	nt	nt	nt
N#C/C(=C\C=C\c1ccccc1)c1nc(-c2ccc3c(c2)OCO3)cs1	-1	8	-3	0	-29	nt	nt
O=C(CC(Nc1ccc(F)cc1)C(=O)O)c1ccccc1 (stereo unspecified)	43*	-1	1	nt	2	38*	89*
C[C@H](CO)N1C[C@H](C)[C@H](CN(C)C(=O)c2ccccc2)Oc2ncc(C3=CCCCC3)cc2C1=O	nt	nt	nt	-1	nt	nt	nt

Screens: PubChem BioAssay, several laboratories
